In ChEMBL document CHEMBL1649475, “In vivo pharmacodynamic profile of tigecycline against phenotypically diverse Escherichia coli and Klebsiella pneumoniae isolates” (Antimicrob Agents Chemother, 2009):

Experiments:
[1] = Ratio of fAUC to MIC in Klebsiella pneumoniae isolate 135-infected ICR mouse at 50% maximal effective concentration; type: functional
How it was run: (§1)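 EI50, EI80 and the static exposure were read from fitted curves. Free AUC came from earlier mouse PK using concentration-dependent protein binding set at Cmax. MICs were run in triplicate by CLSI broth microdilution in Mueller-Hinton broth prepared <12 h before testing, or by Etest.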

[2] = Ratio of fAUC to MIC in extended-spectrum beta-lactamase producing Klebsiella pneumoniae isolate 255-infected ICR mouse at 50% maximal effective concentration; type: functional
How it was run: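 Female CD-1/ICR mice (~25 g) were made neutropenic with cyclophosphamide IP (150 mg/kg day −4, 100 mg/kg day −1). Each thigh received 0.1 ml IM of 10^7 CFU/ml inoculum. Tigecycline in saline was given SC 2 h later, single or multiple doses, 6.25–300 mg/kg/day. Three mice per group.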

[3] = Ratio of fAUC to MIC in extended-spectrum beta-lactamase producing Klebsiella pneumoniae isolate 266-infected ICR mouse at 50% maximal effective concentration; type: functional; how it was run: as §1
[4] = Ratio of fAUC to MIC in extended-spectrum beta-lactamase producing Klebsiella pneumoniae isolate 320-infected ICR mouse at 50% maximal effective concentration; type: functional; how it was run: as §1
[5] = Ratio of fAUC to MIC in carbapenemase producing Klebsiella pneumoniae isolate 321-infected ICR mouse at 50% maximal effective concentration; type: functional; how it was run: as §1
[6] = Ratio of fAUC to MIC in Escherichia coli isolate 54-infected ICR mouse at bacteriostatic concentration; type: functional; how it was run: as §1
[7] = Ratio of fAUC to MIC in Escherichia coli isolate 120-infected ICR mouse at bacteriostatic concentration; type: functional; how it was run: as §1
[8] = Ratio of fAUC to MIC in extended-spectrum beta-lactamase producing Escherichia coli isolate 315-infected ICR mouse at bacteriostatic concentration; type: functional; how it was run: as §1
[9] = Ratio of fAUC to MIC in extended-spectrum beta-lactamase producing Escherichia coli isolate 321-infected ICR mouse at bacteriostatic concentration; type: functional; how it was run: as §1
[10] = Ratio of fAUC to MIC in extended-spectrum beta-lactamase producing Escherichia coli isolate 322-infected ICR mouse at bacteriostatic concentration; type: functional; how it was run: as §1
[11] = Ratio of fAUC to MIC in Klebsiella pneumoniae isolate 134-infected ICR mouse at bacteriostatic concentration; type: functional; how it was run: as §1
[12] = Ratio of fAUC to MIC in Klebsiella pneumoniae isolate 135 at bacteriostatic concentration; type: functional; how it was run: as §1
[13] = Ratio of fAUC to MIC in extended-spectrum beta-lactamase producing Klebsiella pneumoniae isolate 255-infected ICR mouse at bacteriostatic concentration; type: functional; how it was run: as §1
[14] = Ratio of fAUC to MIC in extended-spectrum beta-lactamase producing Klebsiella pneumoniae isolate 266 at bacteriostatic concentration; type: functional; how it was run: as §1
[15] = Ratio of fAUC to MIC in extended-spectrum beta-lactamase producing Klebsiella pneumoniae isolate 320-infected ICR mouse at bacteriostatic concentration; type: functional; how it was run: as §1
[16] = Ratio of fAUC to MIC in carbapenemase producing Klebsiella pneumoniae isolate 321-infected ICR mouse at bacteriostatic concentration; type: functional; how it was run: as §1
Escherichia coli [17] = assay: Antibacterial activity against Escherichia coli isolate 54 infected in ICR mouse assessed as change in bacterial load at 6.25 to 50 mg/kg, sc; type: functional; conditions: dose mg/kg 6.25-50; route subcutaneous
How it was run: (§2)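 Female CD-1/ICR mice (~25 g) were made neutropenic with intraperitoneal cyclophosphamide, 150 mg/kg 4 days and 100 mg/kg 1 day before inoculation. Isolates were grown on blood agar at 35°C for 18–24 h, and 0.1 ml of 10^7 CFU/ml was injected intramuscularly per thigh. At 2 h, tigecycline in saline was given sc as single or multiple doses of 3.125–50 mg/kg. Thighs were homogenized at 24 h and plated. Read-out was mean change in log10 CFU/ml versus 0-h controls, three mice per group.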

Escherichia coli [18] = assay: Antibacterial activity against Escherichia coli isolate 120 infected in ICR mouse assessed as change in bacterial load at 6.25 to 50 mg/kg, sc; type: functional; conditions: dose mg/kg 6.25-50; route subcutaneous; how it was run: as §2
Escherichia coli [19] = assay: Antibacterial activity against extended-spectrum beta-lactamase producing Escherichia coli isolate 315 infected in ICR mouse assessed as change in bacterial load at 6.25 to 50 mg/kg, sc; type: functional; conditions: dose mg/kg 6.25-50; route subcutaneous; how it was run: as §2
Escherichia coli [20] = assay: Antibacterial activity against extended-spectrum beta-lactamase producing Escherichia coli isolate 321 infected in ICR mouse assessed as change in bacterial load at 6.25 to 50 mg/kg, sc; type: functional; conditions: dose mg/kg 6.25-50; route subcutaneous; how it was run: as §2
Escherichia coli [21] = assay: Antibacterial activity against extended-spectrum beta-lactamase producing Escherichia coli isolate 322 infected in ICR mouse assessed as change in bacterial load at 6.25 to 50 mg/kg, sc; type: functional; conditions: dose mg/kg 6.25-50; route subcutaneous; how it was run: as §2
Klebsiella pneumoniae [22] = assay: Antibacterial activity against Klebsiella pneumoniae isolate 134 infected in ICR mouse assessed as change in bacterial load at 6.25 to 50 mg/kg, sc; type: functional; conditions: dose mg/kg 6.25-50; route subcutaneous; how it was run: as §2
Klebsiella pneumoniae [23] = assay: Antibacterial activity against Klebsiella pneumoniae isolate 135 infected in ICR mouse assessed as change in bacterial load at 6.25 to 50 mg/kg, sc; type: functional; conditions: dose mg/kg 6.25-50; route subcutaneous; how it was run: as §2
Klebsiella pneumoniae [24] = assay: Antibacterial activity against extended-spectrum beta-lactamase producing Klebsiella pneumoniae isolate 255 infected in ICR mouse assessed as change in bacterial load at 6.25 to 50 mg/kg, sc; type: functional; conditions: dose mg/kg 6.25-50; route subcutaneous; how it was run: as §2
Klebsiella pneumoniae [25] = assay: Antibacterial activity against extended-spectrum beta-lactamase producing Klebsiella pneumoniae isolate 266 infected in ICR mouse assessed as change in bacterial load at 6.25 to 50 mg/kg, sc; type: functional; conditions: dose mg/kg 6.25-50; route subcutaneous; how it was run: as §2
Klebsiella pneumoniae [26] = assay: Antibacterial activity against extended-spectrum beta-lactamase producing Klebsiella pneumoniae isolate 320 infected in ICR mouse assessed as change in bacterial load at 6.25 to 50 mg/kg, sc; type: functional; conditions: dose mg/kg 6.25-50; route subcutaneous; how it was run: as §2
Klebsiella pneumoniae [27] = assay: Antibacterial activity against carbapenemase producing Klebsiella pneumoniae isolate 321 infected in ICR mouse assessed as change in bacterial load at 6.25 to 50 mg/kg, sc; type: functional; conditions: dose mg/kg 6.25-50; route subcutaneous; how it was run: as §2
Mus musculus = assay: AUC in ICR mouse at 6.25 mg/kg, sc; conditions: in vivo
[28] = Cmax in ICR mouse at 6.25 mg/kg, sc; conditions: in vivo

With CN(C)c1cc(NC(=O)CNC(C)(C)C)c(O)c2c1C[C@H]1C[C@H]3[C@H](N(C)C)C(O)=C(C(N)=O)C(=O)[C@@]3(O)C(O)=C1C2=O [TIGECYCLINE] the fAUC/MIC [1] was 3.62, the fAUC/MIC [2] was 2.64 and the fAUC/MIC [3] was 5.37. It also gave a fAUC/MIC [4] of 2.01, a fAUC/MIC [5] of 4.53 and a fAUC/MIC [6] of 5.96. The fAUC/MIC [7] was 4.76, the fAUC/MIC [8] was 3.88 and the fAUC/MIC [9] was 6.83. The fAUC/MIC [10] was 7.5, the fAUC/MIC [11] was 6.53 and the fAUC/MIC [12] was 5.4. The fAUC/MIC [13] was 2.02, the fAUC/MIC [14] was 5.13 and the fAUC/MIC [15] was 3.09. The fAUC/MIC [16] was 5.47, the log10CFU/ml (Escherichia coli [17]) was -2.05 and the log10CFU/ml (Escherichia coli [18]) was -2.3. It also gave a log10CFU/ml (Escherichia coli [19]) of -2, a log10CFU/ml (Escherichia coli [20]) of -2.54 and a log10CFU/ml (Escherichia coli [21]) of -2.4. For the same molecule, the log10CFU/ml (Klebsiella pneumoniae [22]) was -1.42, the log10CFU/ml (Klebsiella pneumoniae [23]) was -1.51 and the log10CFU/ml (Klebsiella pneumoniae [24]) was -3.15. It also gave a log10CFU/ml (Klebsiella pneumoniae [25]) of -1.34, a log10CFU/ml (Klebsiella pneumoniae [26]) of -1.12 and a log10CFU/ml (Klebsiella pneumoniae [27]) of -1.46. For the same molecule, the AUC (Mus musculus) was 4800 ng·h/mL and the Cmax [28] was 1700 ng/mL.
